Source: ChEMBL document CHEMBL1123468, “Synthesis and antiviral activity of (E)-5-(2-bromovinyl)uracil and (E)-5-(2-bromovinyl)uridine” (1986)
≈ marks a conversion by molar mass, not a printed value.

What was measured:
E6SM [1] = experiment: The concentration required to reduce the cytopathogenicity of HSV-1 (KOS) in E6SM cell culture by 50% in presence of 1 ug/mL of dUrd; assay type: functional; conditions: Homo sapiens
Summary of the method: (§1)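 E6SM cells infected with HSV-1 (KOS), with Urd or dUrd added alone or together with 6-aminothymine (50 μg/mL). The value is the minimum concentration that reduces viral cytopathogenicity by 50%.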

HeLa = experiment: The compound was tested for its antiviral activity against HSV-1 (KOS) virus in HeLa cell line; assay type: functional; conditions: Homo sapiens
Summary of the method: (§2)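 Virus-induced cytopathogenicity in cell culture, scored microscopically. The value is the minimum concentration that cuts viral cytopathogenicity by 50%. Normal cell morphology was also checked microscopically at up to 400 μg/mL.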

E6SM [2] = experiment: The concentration required to reduce the cytopathogenicity of HSV-1 (KOS) in E6SM cell culture by 50% in presence of 100 ug/mL of dUrd and 50 ug/mL of 6-aminothymine; assay type: functional; conditions: Homo sapiens; summary of the method: as §1
T-21 (LR) = experiment: The compound was tested for its antiviral activity against HSV-1 (KOS) virus in T-21 (LR) cell line; assay type: functional; conditions: Homo sapiens; summary of the method: as §2
E6SM [3] = experiment: The compound was tested for its antiviral activity against HSV-1 (McIntyre) virus in E6SM cell culture; assay type: functional; conditions: Homo sapiens; summary of the method: as §2
PRK = experiment: The compound was tested for its antiviral activity against HSV-1 (KOS) virus in PRK cell line; assay type: functional; conditions: Oryctolagus cuniculus
Summary of the method: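 Primary rabbit kidney cells infected with HSV-1 (KOS). The value is the minimum concentration that cuts viral cytopathogenicity by 50%. Cytotoxicity was judged as microscopically detectable alteration of cell morphology at up to 400 μg/mL.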

E6SM [4] = experiment: The concentration required to reduce the cytopathogenicity of HSV-1 (KOS) in E6SM cell culture by 50% in presence of 100 ug/mL of Urd; assay type: functional; conditions: Homo sapiens; summary of the method: as §1
E6SM [5] = experiment: The compound was tested for its antiviral activity against HSV-1 (KOS) virus in E6SM cell culture; assay type: functional; conditions: Homo sapiens; summary of the method: as §2
E6SM [6] = experiment: The concentration required to reduce the cytopathogenicity of HSV-1 (KOS) in E6SM cell culture by 50% in presence of 1 ug/mL of Urd; assay type: functional; conditions: Homo sapiens; summary of the method: as §1
E6SM [7] = experiment: The concentration required to reduce the cytopathogenicity of HSV-1 (KOS) in E6SM cell culture by 50% in presence of 50 ug/mL of 6-aminothymine; assay type: functional; conditions: Homo sapiens
Summary of the method: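 E6SM cultures were infected with HSV-1 strain KOS. 6-Aminothymine or benzylacyclouridine was present in the medium together with the test compound. The value is the minimum concentration giving 50% reduction of viral cytopathogenicity, scored by the earlier-described cytopathogenicity inhibition procedure.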

E6SM [8] = experiment: The compound was tested for its antiviral activity against HSV-1 (F) virus in E6SM cell culture; assay type: functional; conditions: Homo sapiens; summary of the method: as §2
E6SM [9] = experiment: The concentration required to reduce the cytopathogenicity of HSV-1 (KOS) in E6SM cell culture by 50% in presence of 10 ug/mL dThd; assay type: functional; conditions: Homo sapiens
Summary of the method: (§3)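 E6SM cells infected with HSV-1 (KOS), with dThd added to the culture medium at the stated concentration. The value is the minimum concentration that reduces viral cytopathogenicity by 50%.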

E6SM [10] = experiment: The concentration required to reduce the cytopathogenicity of HSV-1 (KOS) in E6SM cell culture by 50% in presence of 1 ug/mL of Urd and 50 ug/mL of 6-aminothymine; assay type: functional; conditions: Homo sapiens; summary of the method: as §1
Mo = experiment: The compound was tested for its antiviral activity against HSV-1 (KOS) virus in MO cell line; assay type: functional; conditions: Homo sapiens; summary of the method: as §2
E6SM [11] = experiment: The concentration required to reduce the cytopathogenicity of HSV-1 (KOS) in E6SM cell culture by 50% in presence of 3 ug/mL dThd; assay type: functional; conditions: Homo sapiens; summary of the method: as §3
HEp-2 = experiment: The compound was tested for its antiviral activity against HSV-1 (KOS) virus in HEp-2M cell line; assay type: functional; conditions: Homo sapiens; summary of the method: as §2
E6SM [12] = experiment: The compound was tested for its antiviral activity against HSV-2 (196) virus in E6SM cell culture; assay type: functional; conditions: Homo sapiens; summary of the method: as §2
Vero = experiment: The compound was tested for its antiviral activity against HSV-1 (KOS) virus in vero cell line; assay type: functional; conditions: Chlorocebus sabaeus; summary of the method: as §2
E6SM [13] = experiment: The compound was tested for its antiviral activity against HSV-2 (Lyons) virus in E6SM cell culture; assay type: functional; conditions: Homo sapiens; summary of the method: as §2
E1 SM = experiment: The compound was tested for its antiviral activity against HSV-1 (KOS) virus in E1SM cell line; assay type: functional, Homo sapiens; summary of the method: as §2
E6SM [14] = experiment: The concentration required to reduce the cytopathogenicity of HSV-1 (KOS) in E6SM cell culture by 50% in presence of 10 ug/mL of Urd and 50 ug/mL of 6-aminothymine,; assay type: functional; conditions: Homo sapiens; summary of the method: as §1
E6SM [15] = experiment: The compound was tested for its antiviral activity against HSV-2 (G) virus in E6SM cell culture; assay type: functional; conditions: Homo sapiens; summary of the method: as §2
E6SM [16] = experiment: The compound was tested for its antiviral activity against HSV-1 (KOS) virus in E6SM cell line; assay type: functional; conditions: Homo sapiens; summary of the method: as §2
E6SM [17] = experiment: The concentration required to reduce the cytopathogenicity of HSV-1 (KOS) in E6SM cell culture by 50% in presence of 1 ug/mL dThd; assay type: functional; conditions: Homo sapiens; summary of the method: as §3
E6SM [18] = experiment: The compound was tested for its antiviral activity against TK-HSV-1 (B2006) virus in E6SM cell culture; assay type: functional; conditions: Homo sapiens; summary of the method: as §2
E6SM [19] = experiment: The compound was tested for its antiviral activity against vaccinia virus in E6SM cell culture; assay type: functional; conditions: Homo sapiens; summary of the method: as §2
E6SM [20] = experiment: The concentration required to reduce the cytopathogenicity of HSV-1 (KOS) in E6SM cell culture by 50% in absence of dUrd; assay type: functional; conditions: Homo sapiens; summary of the method: as §1
BALB/3T3 = experiment: The compound was tested for its antiviral activity against HSV-1 (KOS) virus in BALB/3T3 cell line; conditions: Mus musculus
E6SM [21] = experiment: The concentration required to reduce the cytopathogenicity of HSV-1 (KOS) in E6SM cell culture by 50% in presence of 10 ug/mL of dUrd; assay type: functional; conditions: Homo sapiens; summary of the method: as §1
E6SM [22] = experiment: The concentration required to reduce the cytopathogenicity of HSV-1 (KOS) in E6SM cell culture by 50% in presence of 100 ug/mL dThd; assay type: functional; conditions: Homo sapiens; summary of the method: as §3
E6SM [23] = experiment: The concentration required to reduce the cytopathogenicity of HSV-1 (KOS) in E6SM cell culture by 50% in presence of 100 ug/mL of Urd and 50 ug/mL of 6-aminothymine; assay type: functional; conditions: Homo sapiens; summary of the method: as §1
E6SM [24] = experiment: The concentration required to reduce the cytopathogenicity of HSV-1 (KOS) in E6SM cell culture by 50% in presence of 100 ug/mL of dUrd; assay type: functional; conditions: Homo sapiens; summary of the method: as §1
E6SM [25] = experiment: The concentration required to reduce the cytopathogenicity of HSV-1 (KOS) in E6SM cell culture by 50% in presence of 30 ug/mL dThd; assay type: functional; conditions: Homo sapiens
Summary of the method: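 Thymidine (dThd) was added to the E6SM culture medium alongside the test compound, and cells were infected with HSV-1 strain KOS. The endpoint is the minimum inhibitory concentration that reduces viral cytopathogenicity by 50%. The cytopathogenicity inhibition procedure follows the earlier-described method.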

E6SM [26] = experiment: The concentration required to reduce the cytopathogenicity of HSV-1 (KOS) in E6SM cell culture by 50% in presence of 1 ug/mL of dUrd and 50 ug/mL of 6-aminothymine; assay type: functional; conditions: Homo sapiens; summary of the method: as §1

SMILES	MIC50 (E6SM [1]) [µg/mL]	MIC50 (HeLa) [µg/mL]	MIC50 (E6SM [2]) [µg/mL]	MIC50 (T-21 (LR)) [µg/mL]	MIC50 (E6SM [3]) [µg/mL]	MIC50 (PRK) [µg/mL]	MIC50 (E6SM [4]) [µg/mL]	MIC50 (E6SM [5]) [µg/mL]	MIC50 (E6SM [6]) [µg/mL]	MIC50 (E6SM [7]) [µg/mL]	MIC50 (E6SM [8]) [µg/mL]	MIC50 (E6SM [9]) [µg/mL]	MIC50 (E6SM [10]) [µg/mL]	MIC50 (Mo) [µg/mL]	MIC50 (E6SM [11]) [µg/mL]	MIC50 (HEp-2) [µg/mL]	MIC50 (E6SM [12]) [µg/mL]	MIC50 (Vero) [µg/mL]	MIC50 (E6SM [13]) [µg/mL]	MIC50 (E1 SM) [µg/mL]	also measured
Oc1ncc(/C=C/Br)c(O)n1	10	2 (≈ 9.22 µM)	7	7 (≈ 32.3 µM)	4 (≈ 18.4 µM)	> 400	4	7 (≈ 32.3 µM)	2	> 400	4 (≈ 18.4 µM)	70	> 400	> 400	4	> 200	> 400	> 400	> 400	7 (≈ 32.3 µM)	MIC50 (E6SM [14]): > 400 µg/mL; MIC50 (E6SM [15]): > 400 µg/mL; MIC50 (E6SM [16]): 7 µg/mL (≈ 32.3 µM); MIC50 (E6SM [17]): 7 µg/mL; MIC50 (E6SM [18]): > 200 µg/mL; MIC50 (E6SM [19]): > 400 µg/mL; MIC50 (E6SM [20]): 7 µg/mL (≈ 32.3 µM); MIC50 (BALB/3T3): > 400 µg/mL; MIC50 (E6SM [21]): 0.7 µg/mL; MIC50 (E6SM [22]): > 400 µg/mL; MIC50 (E6SM [23]): > 400 µg/mL; MIC50 (E6SM [24]): 0.7 µg/mL; MIC50 (E6SM [25]): > 400 µg/mL; MIC50 (E6SM [26]): > 400 µg/mL
O=c1[nH]c(=O)n([C@H]2C[C@H](O)[C@@H](CO)O2)cc1/C=C/Br [BRIVUDINE]	0.01	0.04 (≈ 0.12 µM)	0.2	0.02 (≈ 0.06 µM)	0.02 (≈ 0.06 µM)	0.007 (≈ 0.021 µM)	0.02	0.02 (≈ 0.06 µM)	0.04	0.01	0.02 (≈ 0.06 µM)	0.4	0.02	0.007 (≈ 0.021 µM)	0.02	0.2 (≈ 0.6 µM)	10 (≈ 30 µM)	0.4 (≈ 1.2 µM)	4 (≈ 12 µM)	0.02 (≈ 0.06 µM)	MIC50 (E6SM [14]): 0.04 µg/mL; MIC50 (E6SM [15]): 2 µg/mL (≈ 6 µM); MIC50 (E6SM [16]): 0.02 µg/mL (≈ 0.06 µM); MIC50 (E6SM [17]): 0.02 µg/mL; MIC50 (E6SM [18]): 40 µg/mL (≈ 120 µM); MIC50 (E6SM [19]): 7 µg/mL (≈ 21 µM); MIC50 (E6SM [20]): 0.02 µg/mL (≈ 0.06 µM); MIC50 (BALB/3T3): 0.1 µg/mL (≈ 0.3 µM); MIC50 (E6SM [21]): 0.02 µg/mL; MIC50 (E6SM [22]): 300 µg/mL; MIC50 (E6SM [23]): 0.02 µg/mL; MIC50 (E6SM [24]): 0.2 µg/mL; MIC50 (E6SM [25]): 70 µg/mL; MIC50 (E6SM [26]): 0.01 µg/mL
